Activity calls are given as the source filed them.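 How the source made its calls, unless noted: active means fluorescence slope after compound addition differing from the mean of all tested samples at 99.7% confidence, mostly higher but some lower; inactive means the rest.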
Key:
[1] = inhibitors of TNFa-induced NFkB p65 translocation, primary screen, imaging, HUVEC, MLSMR starter and 10KST1 sets (AID 438;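 active means inhibition above 20% together with a positive visual image hit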;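 further: compound added about 3h40 before a 20 min TNFalpha stimulation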;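 on inhibition: signal is the nuclear over cytoplasmic p65 intensity ratio per well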); conditions: HUVEC TNFa-induced p65 nuclear translocation; cell count: measured here: nuclei count (cytotoxicity indicator), at 2.08 µM; inhibition: at 2 µM, stronger effect = higher value, 0% TNFa-plus-vehicle, 100% no-TNFa wells
[2] = reduction of polyQ htt aggregates in cells – imaging, exon1htt(103Q)mCFP cells, high-content imaging, primary screen (AID 483;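 active means visual image review flags a hit and inhibition of aggregation exceeds 20%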;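 further: compound exposure lasted 3 days before fixation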;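 on nuclei count: percent of the per-plate median nuclei count of sample wells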); conditions: exon1htt(103Q)mCFP cell line, aggregate imaging, at 2 µM; inhibition of aggregation: stronger effect = higher value; nuclei count: measured here: cell count, toxicity
[3] = endothelial E-selectin expression blockers – imaging, HUVEC, immunofluorescence, MLSMR starter and 10KST1 sets, primary screen (AID 487;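 active means visually confirmed hit in the image check and inhibition above 20%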;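 on inhibition: signal is fraction of cell area covered by stained E-selectin grains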;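 on nuclei count: 100% = median nuclei count of all wells on the same plate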); conditions: HUVEC TNFalpha-induced E-selectin immunofluorescence imaging, at 2 µM; inhibition: stronger effect = higher value; nuclei count: measured here: cell number, toxicity
[4] = biological target: Voltage-gated potassium channel subunit beta-2 (Rattus norvegicus) (UniProt P62483); experiment: inhibitors of rat Kvbeta2 reductase activity – biochemical, NADPH fluorescence, primary screen (AID 622;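 active means fluorescence slope higher than the sample average by over 3 SD, cut at about -0.22 in these data, passing the limit was not always enough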;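 further: slope of raw intensity against log time taken from 70 to 1610 s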); conditions: recombinant KvBeta, 4-cyanobenzaldehyde reduction, at 10 µM, stronger effect = higher value
Sequence of Voltage-gated potassium channel subunit beta-2 (Rattus norvegicus) (P62483 whole entry, looked up): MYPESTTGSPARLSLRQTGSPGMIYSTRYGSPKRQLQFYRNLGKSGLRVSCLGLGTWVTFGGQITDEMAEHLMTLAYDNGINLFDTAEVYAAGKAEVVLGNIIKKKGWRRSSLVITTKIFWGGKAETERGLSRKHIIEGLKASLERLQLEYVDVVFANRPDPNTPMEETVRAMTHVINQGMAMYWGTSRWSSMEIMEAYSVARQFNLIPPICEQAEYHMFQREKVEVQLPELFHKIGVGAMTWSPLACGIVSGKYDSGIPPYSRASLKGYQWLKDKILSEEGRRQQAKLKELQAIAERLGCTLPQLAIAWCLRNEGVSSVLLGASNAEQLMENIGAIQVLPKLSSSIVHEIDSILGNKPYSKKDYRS

[5] = biological target: Voltage-gated potassium channel subunit beta-2 (Rattus norvegicus) (UniProt P62483); experiment: enhancers of rat Kvbeta2 NADPH turnover – biochemical, NADPH fluorescence, primary screen (AID 623;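 active means NADPH fluorescence slope more negative than the mean of all samples by about 3 SD, 99.7% confidence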;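 further: fluorescence intensity change per second fitted from 20 to 320 s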); conditions: Recombinant KvBeta, NADPH fluorescence decrease slope, 10 min; at 10 µM; stronger effect = lower value
[6] = biological target: Muscarinic acetylcholine receptor M4 (Homo sapiens) (UniProt P08173); experiment: M4-linked GIRK flux change, two-sided – cell-based, HEK293 M4/GIRK, thallium flux, BTC-AM, M4 allosteric agonist project, primary screen (AID 625); conditions: at 10 µM, actives lie on both sides;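 further: thallium influx through GIRK channels coupled to M4 in HEK293 cells with BTC-AM dye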
Sequence of Muscarinic acetylcholine receptor M4 (Homo sapiens) (P08173 whole entry, looked up): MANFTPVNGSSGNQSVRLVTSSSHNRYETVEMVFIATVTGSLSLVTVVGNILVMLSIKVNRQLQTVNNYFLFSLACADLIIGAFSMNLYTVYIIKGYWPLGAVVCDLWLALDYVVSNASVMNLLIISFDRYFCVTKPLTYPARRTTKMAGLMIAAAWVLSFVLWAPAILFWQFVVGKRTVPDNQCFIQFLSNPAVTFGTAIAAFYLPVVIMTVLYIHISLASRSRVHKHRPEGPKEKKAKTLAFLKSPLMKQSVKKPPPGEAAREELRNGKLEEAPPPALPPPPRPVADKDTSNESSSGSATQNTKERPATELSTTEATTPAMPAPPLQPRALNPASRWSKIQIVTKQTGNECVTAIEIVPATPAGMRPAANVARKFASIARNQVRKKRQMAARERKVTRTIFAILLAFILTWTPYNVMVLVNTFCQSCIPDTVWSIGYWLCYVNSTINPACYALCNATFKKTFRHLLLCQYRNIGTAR
How it was run: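 Assay system: HEK293 cells with M4 receptor and GIRK channels / Controls: carbachol and DMSO controls / Schedule: 1 h dye loading, 2 min kinetic read / Technique: kinetic fluorescence with BTC-AM dye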

[7] = blockers of RIG-like receptor reporter activation – cell-based, Sendai virus stimulus, luciferase, 10K MLSCN set, TLR/RLR signaling modifier project, primary screen (AID 602276;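 active means inhibition at or above 50% at 10 µM; inactive means inhibition below 50%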;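 further: firefly luciferase from ISG56 promoter only with Renilla not read in this screen; 0% = Sendai virus plus DMSO and 100% = medium plus DMSO without virus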); conditions: HEK293 RL24 IRF3 luciferase reporter, at 10 µM, stronger effect = higher value
[8] = TLR3 IRF3 reporter activation blockers – cell-based, poly I:C stimulus, luciferase, 10K MLSCN set, primary screen (AID 602277;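 active means inhibition of the reporter signal at or above 50%; inactive means inhibition below 50%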); conditions: HEK293-TLR3 RL24 IRF3 luciferase reporter, at 10 µM, stronger effect = higher value

Compound	cell count [1]	inhibition [1]	inhibition of aggregation [2]	nuclei count [2]	inhibition [3]	nuclei count [3]	fluorescence slope [4]	NADPH fluorescence slope [5]	fluorescence slope [6]	inhibition [7]	inhibition [8]
CN1CC[n+]2cnc3ccccc3c21	600	1.2% (inactive)	-17.8% (inactive)	103%	-9.4% (inactive)	122%	-0.585 (inactive)	-8.5e-05 (inactive)	0.00403 (inactive)	16.8% (inactive)	19.3% (inactive)
O=C(COc1ccc(S(=O)(=O)N2CCCC2)cc1Cl)NC1CC1	349	5.7% (inactive)	-1.8% (inactive)	58.7%	21.6% (inactive)	98.3%	-0.232 (inactive)	-1.9e-05 (inactive)	0.007 (inactive)	15.4% (inactive)	16.4% (inactive)
CCOC(=O)c1cnc(-n2nc(C)cc2C)nc1Nc1cccc(C(C)=O)c1	634	-25.9% (inactive)	-14% (inactive)	104%	15.1% (inactive)	111%	-0.567 (inactive)	-1.4e-05 (inactive)	0.00544 (inactive)	-13.6% (inactive)	-13% (inactive)
CCCC(=O)N=C1SC2CS(=O)(=O)CC2N1c1ccc(CC)cc1 (centres undefined)	286	20.4% (inactive)	23.4% (inactive)	87%	26.4% (inactive)	98.5%	-0.402 (inactive)	-3.7e-05 (inactive)	0.0062 (inactive)	15.3% (inactive)	24.6% (inactive)
COC(=O)c1[nH]c2cccc(C)c2c1NC(=O)CN1CCCc2ccccc21	279	6.2% (inactive)	22.8% (inactive)	94%	-47.3% (inactive)	100%	-0.45 (inactive)	6.4e-05 (inactive)	0.00793 (inactive)	2.04% (inactive)	20% (inactive)
CCCCn1c(CN2CCN(CCO)CC2)nc2ccccc21	611	6.2% (inactive)	-17.9% (inactive)	112%	44.3% (inactive)	84.5%	-0.468 (inactive)	-0.000309 (inactive)	0.00452 (inactive)	2.03% (inactive)	19.1% (inactive)
CC1(C)C2CCC1(CS(=O)(=O)NCc1ccc(C(=O)O)cc1)C(=O)C2 (centres undefined)	517	-16.3% (inactive)	1.1% (inactive)	90.1%	46.1% (inactive)	100%	-0.606 (inactive)	2.9e-05 (inactive)	0.00724 (inactive)	36.1% (inactive)	30.6% (inactive)
O=C(Nc1ccc(Cl)cc1C(=O)Nc1ccncc1)c1ccco1	393	2.1% (inactive)	-7.4% (inactive)	81.3%	-148% (inactive)	101%	-0.316 (inactive)	-1.2e-05 (inactive)	0.00491 (inactive)	18.3% (inactive)	28.5% (inactive)
N#Cc1cnc(SCC(=O)Nc2ccccc2C(F)(F)F)nc1N	743	2.2% (inactive)	15.1% (inactive)	102%	-205% (inactive)	121%	-0.371 (inactive)	5.4e-05 (inactive)	0.00496 (inactive)	14% (inactive)	22.7% (inactive)
CCCC(C)C1C(C#N)=C(N)Oc2cc(C)oc(=O)c21 (centres undefined)	396	-15.6% (inactive)	-2.4% (inactive)	68.3%	-185% (inactive)	134%	-0.455 (inactive)	-9.5e-05 (inactive)	0.00507 (inactive)	18.1% (inactive)	18.7% (inactive)
CCCn1c2ccccc2c2nnc(SCC(=O)OCC)nc21	412	-1.5% (inactive)	-3% (inactive)	124%	14.6% (inactive)	104%	-0.536 (inactive)	-7.3e-05 (inactive)	0.00386 (inactive)	17.9% (inactive)	25% (inactive)
COC(=O)CN1C(=O)C2(C(C#N)=C(N)Oc3c2c(C)nn3-c2ccccc2)c2ccccc21 (centres undefined)	668	-24.1% (inactive)	5% (inactive)	97.4%	18.6% (inactive)	97.4%	-0.475 (inactive)	-6.6e-05 (inactive)	0.0047 (inactive)	16.1% (inactive)	19.7% (inactive)
COc1cc(OC)cc(-c2nc3nc(C)c(CCC(=O)O)c(C)n3n2)c1	681	-14.6% (inactive)	0.2% (inactive)	111%	46.5% (inactive)	97.4%	-0.522 (inactive)	-3.8e-05 (inactive)	0.00535 (inactive)	21.9% (inactive)	28.4% (inactive)
CCCN1C2=C(C(=O)CCC2)C(c2ccc(O)c(Br)c2)C2=C1CCCC2=O	736	-30.6% (inactive)	2% (inactive)	97.2%	-7.3% (inactive)	107%	-0.531 (inactive)	-5.9e-05 (inactive)	0.00464 (inactive)	9.76% (inactive)	17.2% (inactive)

— PubChem BioAssay
